These results are taken from ChEMBL document CHEMBL1128194, “A new series of pyridinone derivatives as potent non-nucleoside human immunodeficiency virus type 1 specific reverse transcriptase inhibitors” (J Med Chem, 1995).

The test system of assay [1] is CEM-SS. The assay can be described thus: Specific index of IC50 and CC50 on HIV-1 IIIB wild type. The assay is classed as functional.
Assay [2] deals with CEM-SS. The assay can be described thus: Cytotoxicity against wild type HIV-1-IIIB strain infected CEMSS cells. The assay is classed as functional. As to conditions: Homo sapiens. Summed up: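 Uninfected cells were incubated with compound for 5 days. Viability was read by MTT reduction to formazan at OD540. CC50 is the concentration that halves OD540, taken from a median-effect computer analysis.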

In assay [3] the test system is Human immunodeficiency virus 1. The assay can be described thus: Inhibition of wild type HIV-1-IIIB strain replication in CEM-SS cells. The format is functional, organism-based. As to conditions: Human immunodeficiency virus 1, CEM-SS. An outline of the steps: (§1)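 Cells were infected with 100 TCID50 for 30 min and washed twice to remove unbound virus. They were then cultured 5 days with a range of compound concentrations. Virus production was quantified as particle-associated RT activity in the supernatant. IC50 was derived from a computer-generated median-effect plot of dose–effect data.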

In assay [4] the test system is CEM-SS. The assay can be described thus: The compound was tested for inhibition of nevirapine HIV-1 resistant strain. The format is functional, cell-based. As to conditions: Homo sapiens. Summed up: (§2)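 Cells infected with 100 TCID50 virus for 30 min. Unbound virus removed by two washes, then cells cultured 5 days with a range of compound concentrations. Virus production read as particle-associated RT activity in the culture supernatant. IC50 taken from a computer-generated median effect plot of the dose–effect data.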

Assay [5] has as its target Human immunodeficiency virus type 1 reverse transcriptase (Human immunodeficiency virus 1, UniProt Q72547). The assay can be described thus: Inhibition of HIV-1 reverse transcriptase (RT). Summed up: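 Recombinant HIV-1 RT (20–50 nM) was expressed in yeast. Assays ran 10 min at 37 °C in 50 mM Tris-HCl pH 8.0 with 5 mM MgCl2, 4 mM DTT, 80 mM KCl and BSA. Template-primer was poly(C)-oligo(dG) (5:1, 0.48 A260/mL), with 2 μM dGTP plus [3H]dGTP. Product was precipitated with cold TCA/pyrophosphate, filtered and scintillation counted. Compounds were in DMSO, with matched DMSO controls.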

For assay [6], the system named is CEM-SS. The assay can be described thus: The compound was tested for inhibition of wild type HIV-1-IIIB strain. As to conditions: Homo sapiens. The format is functional, cell-based. An outline of the steps:
as §1

A short description of assay [7]: Specific index of IC50 and CC50 on HIV-1 Nevirapine resistant strain. The assay is classed as functional.
In assay [8] the test system is CEM-SS. The assay can be described thus: The compound was tested for cytotoxicity against nevirapine HIV-1 resistant strain infected CEMSS cells. The assay is classed as functional. As to conditions: Homo sapiens.
For assay [9], the system named is CEM-SS. The assay can be described thus: The compound was tested for inhibition of Nevirapine resistant HIV-1 (N119) cells. The format is functional, cell-based. As to conditions: Homo sapiens. Summed up:
as §2

Some results are limits rather than exact numbers.

Take `CCOC(=O)Nc1c(O)ncc(C)c1Sc1cc(C)cc(C)c1`: the Specific index in the assay on CEM-SS [1] is >13. The CC50 in the assay on CEM-SS [2] is > 100 µM. The 50% inhibitory concentration (IC50) in [3] stood at 7.5 µM.
For `Cc1cnc(O)c([N+](=O)[O-])c1Sc1ccccn1`, in that order: >1, 28.5 µM and 18 µM.
In the case of `Cc1cc(C)cc(Sc2c(C)cnc(O)c2N)c1`, the IC50 in the assay on CEM-SS [4] was > 10 µM; in assay [5] it was 0.1 µM; in assay [3] it was 0.01 µM. In addition, the Specific index with CEM-SS [1] is listed as >1000. Also, in the assay on CEM-SS [2], the CC50 is > 10 µM.
For the compound `CCCCCCC(=O)Nc1c(O)ncc(C)c1Sc1cc(C)cc(C)c1`, the IC50 with CEM-SS [6] is > 10 µM. Further, the CC50 in the assay with CEM-SS [2] is > 10 µM.
`Cc1cc(C)cc(Sc2c(C)cnc(O)c2NC(=O)Cc2ccccc2)c1`: the 50% cytotoxic concentration (CC50) in the assay with CEM-SS [2] is > 10 µM. For the same compound, the IC50 in assay [3] was > 10 µM.
Turning to `CCOC(=O)c1c(O)nc(C)c(CC)c1Sc1cc(C)cc(C)c1`, the figures for the Specific index (in assay [7]; in the assay with CEM-SS [1]) were > 4.5 and >3333, respectively. The IC50 stood at 2.2 µM in the assay on CEM-SS [4] and 0.003 µM in assay [3]. Moreover, the CC50 in the assay with CEM-SS [2] is > 10 µM.
In the assay with CEM-SS [2], `Cc1cnc(O)c(N)c1Sc1nc2ccccc2o1` returned a CC50 of 7.5 µM. For the same compound, in [3], the IC50 came out at 8 µM.
`Cc1cnc(O)c([N+](=O)[O-])c1Sc1nc2ccccc2s1` came in with a CC50 in the assay with CEM-SS [2] of 13.5 µM. The compound also yielded an IC50 in [3] of 14.5 µM.
Regarding `Cc1cn([C@H]2C[C@H](N=[N+]=[N-])[C@@H](CO)O2)c(=O)[nH]c1=O` [ZIDOVUDINE], the CC50 with CEM-SS [2] was > 100 µM.
Consider `CC(C)=CCN1Cc2cc(Cl)cc3[nH]c(=S)n(c23)C[C@@H]1C`, for which the CC50 in the assay on CEM-SS [2] was > 10 µM. In [3], the IC50 is > 10 µM.
Consider `Cc1cccc(Sc2c(C)cnc(O)c2[N+](=O)[O-])c1`, for which the IC50 in [5] is > 10 µM. In the assay with CEM-SS [2], the CC50 is > 10 µM.
Regarding `Cc1cccc(Sc2c(C)c[nH]c(=O)c2N)c1`, in assay [5], the IC50 is > 4 µM.
As for `Cc1cccc(Sc2c(C)cnc(O)c2N)c1`, the Specific index in [7] was > 1; with CEM-SS [1], >55. For the same compound, the IC50 in the assay with CEM-SS [4] amounted to 41.5 µM; in assay [3], 1.4 µM. Besides, the CC50 in the assay with CEM-SS [2] and in the assay on CEM-SS [8] was 78 µM in each case.
Turning to `Cc1cc(C)nc(Sc2c(C)cnc(O)c2[N+](=O)[O-])n1`, the Specific index in the assay on CEM-SS [1] is listed as >1. This compound came in with a CC50 in the assay with CEM-SS [2] of 19.5 µM. In addition, the IC50 in [3] is 17.5 µM.
With `CC(=O)Nc1c(O)ncc(C)c1Sc1cc(C)cc(C)c1`, the IC50 was > 100 µM in the assay on CEM-SS [4], > 4 µM in [5] and 0.067 µM in [3]. Further, the Specific index in the assay with CEM-SS [1] is on record as >1492. For the same compound, in the assay on CEM-SS [2], the CC50 is > 100 µM.
Turning to `Cc1cc(O)nc(Sc2c(C)cnc(O)c2[N+](=O)[O-])n1`, the CC50 in the assay with CEM-SS [2] is > 100 µM. In addition, in assay [3], the IC50 is > 100 µM.
Compound `CCc1c(C)[nH]c(=O)c([N+](=O)[O-])c1Sc1cc(C)cc(C)c1` had an IC50 in [5] of 0.03 µM.
Regarding `Cc1cnc(O)c([N+](=O)[O-])c1SC1=NCCS1`, the Specific index in the assay on CEM-SS [1] is >1. Moreover, the CC50 in the assay with CEM-SS [2] stood at 21.5 µM. Moreover, in [3], the IC50 turned out to be 17 µM.
For `CCc1c(C)nc(O)c(NC(C)=O)c1Sc1cc(C)cc(C)c1`, the figures for the Specific index (in assay [7]; in the assay with CEM-SS [1]) were > 23 and 1600, respectively. The results for the concentration for half-maximal inhibition (IC50) (in the assay on CEM-SS [4]; in assay [3]) were 4.3 µM and 0.05 µM, respectively. For the same compound, the cytotoxic concentration (CC50) in the assay with CEM-SS [2] was 80 µM; with CEM-SS [8] it was > 100 µM.
For `Cc1cc(C)cc(Nc2c(C)cnc(O)c2[N+](=O)[O-])c1`, the Specific index in the assay with CEM-SS [1] is >2. The CC50 in the assay on CEM-SS [2] was > 100 µM. This compound also returned an IC50 in assay [3] of 45 µM.
With `CCc1cnc(O)c(N)c1Sc1cc(C)cc(C)c1`, the Specific index in assay [7] is > 1; with CEM-SS [1], >1000. The IC50 was 6.7 µM in the assay with CEM-SS [4] and 0.01 µM in [3]. The CC50 with CEM-SS [2] was > 10 µM.
Consider `Cc1cc(C)cc(Sc2c(N)c(O)nc3ccccc23)c1`, for which the results for the Specific index (in assay [7]; with CEM-SS [1]) were > 1.5 and >36, respectively. The IC50 came to 6.6 µM in the assay on CEM-SS [4] and 0.25 µM in assay [3]. Moreover, the CC50 in the assay with CEM-SS [2] was > 9 µM; with CEM-SS [8] it was 8.2 µM.
In the case of `CCc1cnc(O)c([N+](=O)[O-])c1Sc1cc(C)cc(C)c1`, the Specific index in [7] is > 1; with CEM-SS [1], >111. The IC50 in the assay on CEM-SS [4] is 6.7 µM; in assay [3], ~0.09 µM. In addition, in the assay on CEM-SS [2], the CC50 was > 10 µM.
On to `Cc1cnc(O)c([N+](=O)[O-])c1Sc1ccccc1`, for which the CC50 in the assay on CEM-SS [2] is > 10 µM. The IC50 in assay [3] was > 10 µM.
On to `Cc1cc(C)cc(Sc2c(C)cnc(O)c2[N+](=O)[O-])c1`, for which the values for the IC50 (with CEM-SS [9]; in [5]; in [3]) were > 10 µM, > 10 µM and 0.12 µM, respectively. In addition, the Specific index in the assay on CEM-SS [1] is given as >83. The CC50 in the assay on CEM-SS [2] was > 10 µM.
Consider `CCC(=O)Nc1c(O)ncc(C)c1Sc1cc(C)cc(C)c1`, for which the IC50 was > 4 µM in assay [5] and 41.4 µM in [3]. Also, in the assay with CEM-SS [1], the Specific index was >2. The CC50 in the assay with CEM-SS [2] is > 100 µM.
As for `Cc1cnc(O)c([N+](=O)[O-])c1Sc1nc2ccccc2[nH]1`, the Specific index with CEM-SS [1] was >1. For the same compound, in the assay on CEM-SS [2], it took 54.5 µM to reach half-maximal cytotoxicity (CC50). The same compound came in with an IC50 in [3] of 43.5 µM.
As for `Cc1cc(C)cc(Sc2c([N+](=O)[O-])c(O)nc3ccccc23)c1`, the IC50 is > 10 µM in the assay on CEM-SS [4] and 3.8 µM in assay [3]. In addition, the Specific index in the assay with CEM-SS [1] is recorded as >26. Moreover, the half-maximal cytotoxic concentration (CC50) with CEM-SS [2] was > 100 µM.
For the compound `Cc1c(Sc2ccccc2)n(COCc2ccccc2)c(=O)[nH]c1=O`, it took 0.4 µM to reach half-maximal inhibition in assay [5] (IC50).
As for `CCc1c(Sc2cc(C)cc(C)c2)cc(O)nc1C`, the IC50 in assay [5] came out at 0.4 µM; in [3] it was 0.5 µM. In the assay on CEM-SS [1], the Specific index is reported as >20. For the same compound, the CC50 with CEM-SS [2] is > 10 µM.
With `CCc1c(C)nc(O)c([N+](=O)[O-])c1Sc1cc(C)cc(C)c1`, the values for the Specific index (in assay [7]; in the assay on CEM-SS [1]) were > 38 and >1666, respectively. For the same compound, the IC50 was 0.26 µM in the assay with CEM-SS [4] and ~0.006 µM in assay [3]. Besides, the CC50 in the assay on CEM-SS [2] was > 10 µM.
In assay [5], `CCOC(=O)c1c(Sc2cc(C)cc(C)c2)c(CC)c(C)[nH]c1=O` had a 50% inhibitory concentration (IC50) of 0.6 µM.
For `Cc1cc(C)cc(Sc2c(C)cnc(O)c2NC=O)c1`, the Specific index in the assay on CEM-SS [1] was >15. In the assay on CEM-SS [2], the CC50 is > 100 µM. In addition, the IC50 in assay [3] came to 6.6 µM.
`Cc1c(Sc2ccccc2)n(COCCO)c(=O)[nH]c1=O` [HEPT]: in assay [5], the IC50 is > 6 µM.
As to `Cc1cnc(O)c([N+](=O)[O-])c1Sc1nc2ccccc2o1`, the Specific index with CEM-SS [1] is recorded as >2. The compound also came in with a CC50 with CEM-SS [2] of 16 µM. In assay [3], this compound registered an IC50 of 5.5 µM.
With `Cc1cnc(O)c([N+](=O)[O-])c1Sc1nccn1C`, the Specific index in the assay on CEM-SS [1] is >1. Moreover, the midpoint of cytotoxicity in the assay with CEM-SS [2], the CC50, lay at 68.5 µM. The compound also yielded an IC50 in assay [3] of 56 µM.
On to `CCc1c(C)nc(O)c(N)c1Sc1cc(C)cc(C)c1`, for which the Specific index in [7] was > 4; in the assay with CEM-SS [1] it was >714. Besides, the values for the IC50 (with CEM-SS [4]; in [5]; in [3]) were 2.1 µM, 0.015 µM and 0.014 µM, respectively. The CC50 with CEM-SS [2] was > 10 µM.

One may read the CC50 as the concentration that lowers cell viability or growth by half. A higher CC50 goes with lower toxicity to the cells. A word on the IC50: it is the concentration needed to halve the response being measured.
